Consider seven compounds from ChEMBL document CHEMBL2434871, “Discovery of a potent dual EGFR/HER-2 inhibitor L-2 (selatinib) for the treatment of cancer” (Eur J Med Chem, 2013).

Data set [1] concerns the target Receptor tyrosine-protein kinase erbB-2 (Homo sapiens, UniProt P04626). In words: Inhibition of HER-2 (unknown origin) using poly-(Glu4-Tyr) as substrate after 1 hr by ELISA-based spectrophotometry. The method, boiled down: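 ELISA on plates pre-coated with poly(Glu,Tyr 4:1) substrate. Serially diluted compounds plus ATP were added in 50 mM HEPES pH 7.4 containing 20 mM MgCl₂, 0.2 mM MnCl₂, 0.1 mM Na₃VO₄ and 1 mM DTT. Phosphotyrosine was detected with anti-phosphotyrosine antibody PY99 (1:500), then HRP anti-mouse IgG, then o-phenylenediamine/H₂O₂ at pH 5.5.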
(In general: In an ELISA, binding on a coated surface is turned into a signal by an enzyme label.)

For data set [2], the target named is Epidermal growth factor receptor (Homo sapiens, UniProt P00533). Briefly: Inhibition of EGFR (unknown origin) using poly-(Glu4-Tyr) as substrate after 1 hr by ELISA-based spectrophotometry.
Epidermal growth factor receptor, sequence (P00533 whole entry): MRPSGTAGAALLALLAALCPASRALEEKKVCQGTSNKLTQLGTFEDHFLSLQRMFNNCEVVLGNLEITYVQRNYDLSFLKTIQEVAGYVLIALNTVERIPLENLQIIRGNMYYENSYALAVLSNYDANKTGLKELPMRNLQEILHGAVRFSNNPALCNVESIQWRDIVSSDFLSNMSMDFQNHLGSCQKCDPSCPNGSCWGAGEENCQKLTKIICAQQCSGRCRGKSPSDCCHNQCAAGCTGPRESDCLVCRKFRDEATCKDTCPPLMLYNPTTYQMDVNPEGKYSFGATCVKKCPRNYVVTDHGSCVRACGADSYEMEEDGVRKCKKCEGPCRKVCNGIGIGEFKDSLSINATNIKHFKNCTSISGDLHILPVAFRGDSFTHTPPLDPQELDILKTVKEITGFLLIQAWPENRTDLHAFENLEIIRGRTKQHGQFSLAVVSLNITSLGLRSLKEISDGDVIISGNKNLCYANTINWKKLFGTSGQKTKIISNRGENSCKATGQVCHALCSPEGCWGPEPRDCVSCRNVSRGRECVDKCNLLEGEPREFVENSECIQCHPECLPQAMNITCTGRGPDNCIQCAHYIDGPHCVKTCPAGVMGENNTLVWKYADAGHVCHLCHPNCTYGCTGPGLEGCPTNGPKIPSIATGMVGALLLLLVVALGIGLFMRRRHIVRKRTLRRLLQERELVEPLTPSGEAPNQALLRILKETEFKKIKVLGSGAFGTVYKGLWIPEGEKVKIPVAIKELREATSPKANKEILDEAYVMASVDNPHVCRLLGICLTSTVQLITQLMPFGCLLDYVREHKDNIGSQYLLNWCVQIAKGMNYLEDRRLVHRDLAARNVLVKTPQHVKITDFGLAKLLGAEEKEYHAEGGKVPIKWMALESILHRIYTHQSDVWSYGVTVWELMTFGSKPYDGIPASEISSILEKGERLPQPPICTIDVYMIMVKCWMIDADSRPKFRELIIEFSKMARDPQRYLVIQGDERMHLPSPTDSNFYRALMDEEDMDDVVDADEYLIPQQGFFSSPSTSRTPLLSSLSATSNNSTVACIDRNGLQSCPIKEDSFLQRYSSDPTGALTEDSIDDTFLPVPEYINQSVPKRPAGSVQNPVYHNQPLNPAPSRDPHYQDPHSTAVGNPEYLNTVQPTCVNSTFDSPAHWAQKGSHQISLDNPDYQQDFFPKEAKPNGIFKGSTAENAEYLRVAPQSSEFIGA
Another data set concerns BT-474. In words: Cytotoxicity against human BT474 cells after 72 hrs by SRB assay. It is filed as functional, cell-based. The following applies: BT-474, 72 h. A general note: The SRB assay estimates cell density from bound dye.
For data set [3], the system named is NCI-N87. Briefly: Cytotoxicity against human NCI-N87 cells after 72 hrs by SRB assay. The following applies: NCI-N87, 72 h. It is filed as functional, cell-based.
The subject of data set [4] is Rattus norvegicus. Briefly: Elimination half life in Wistar rat at 100 mg/kg, po assessed as lapatinib. The class given is ADME, organism-based. As to conditions: in vivo. On the set-up: dose 100 mg/kg, route oral. An outline of the steps:
(§1)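 Male Wistar rats (220 ± 10 g), n = 4 per group, given the tosylate salt orally by gavage at 100 mg/kg, suspended in 0.5% sodium carboxymethylcellulose. Blood was sampled at 0.25 to 24 h. Parent compound and the lapatinib metabolite were extracted by C18 solid-phase extraction and analysed by LC/MSn.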

A short description of data set [5]: Elimination half life in Wistar rat at 100 mg/kg, po. It is filed as ADME, organism-based. Details: dose 100 mg/kg, route oral. The following applies: in vivo, read-out: beta t1/2 (converted). The method, boiled down:
as §1

The test system of data set [6] is Rattus norvegicus. Briefly: Mean residence time in Wistar rat at 100 mg/kg, po assessed as lapatinib. It is filed as ADME, organism-based. Details: dose 100 mg/kg, route oral. The following applies: in vivo. An outline of the steps:
as §1

Data set [7] is described as follows: Mean residence time in Wistar rat at 100 mg/kg, po. It is filed as ADME, organism-based. The following applies: in vivo. Details: dose 100 mg/kg, route oral. The method, boiled down: as §1
In data set [8] the test system is Rattus norvegicus. In words: AUC (0 to infinity) in Wistar rat at 100 mg/kg, po assessed as lapatinib. The class given is ADME, organism-based, Plasma. Details: time infinity, dose 100 mg/kg, route oral. The following applies: in vivo. The method, boiled down: as §1
Data set [9] can be described thus: AUC (0 to infinity) in Wistar rat at 100 mg/kg, po. The class given is ADME, organism-based. Details: time infinity, dose 100 mg/kg, route oral. As to conditions: plasma. An outline of the steps:
as §1

The subject of data set [10] is Rattus norvegicus. Briefly: AUC (0 to t) in Wistar rat at 100 mg/kg, po assessed as lapatinib. It is filed as ADME, organism-based, Plasma. Details: dose 100 mg/kg, route oral. The following applies: in vivo. An outline of the steps: as §1
Data set [11] in a line: AUC (0 to t) in Wistar rat at 100 mg/kg, po. The following applies: plasma. It is filed as ADME, organism-based. On the set-up: dose 100 mg/kg, route oral. An outline of the steps: as §1
For data set [12], the system named is Rattus norvegicus. Briefly: Cmax in Wistar rat at 100 mg/kg, po assessed as lapatinib. It is filed as ADME, organism-based. Details: dose 100 mg/kg, route oral. The following applies: in vivo. The method, boiled down: as §1
Data set [13] in a line: Cmax in Wistar rat at 100 mg/kg, po. It is filed as ADME, organism-based. Details: dose 100 mg/kg, route oral. As to conditions: in vivo. An outline of the steps: as §1
Data set [14] concerns Rattus norvegicus. In words: Tmax in Wistar rat at 100 mg/kg, po assessed as lapatinib. Details: dose 100 mg/kg, route oral. It is filed as ADME, organism-based. The following applies: in vivo. An outline of the steps:
as §1

A short description of data set [15]: Tmax in Wistar rat at 100 mg/kg, po. It is filed as ADME, organism-based. Details: dose 100 mg/kg, route oral. The following applies: in vivo. An outline of the steps: as §1
For data set [16], the system named is NCI-N87. In words: Antitumor activity against human NCI-N87 cells xenografted in BALB/c athymic mouse assessed as tumor regression at 200 mg/kg, po qd after 28 days relative to vehicle-treated control. The class given is functional. As to conditions: NCI-N87, 672 h, read-out: TGI. An outline of the steps:
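Female BALB/c athymic mice, 4–6 weeks old, received 2 × 10⁶ NCI-N87 or SK-OV-3 cells s.c. in the right flank. At a tumor volume of 100–300 mm³ they were randomized (control n = 10, treated n = 6). Tosylate salt was given at 200 mg/kg qd by oral gavage, and controls received vehicle. Tumor volume was taken as length × width²/2 by caliper. Inhibition = (1 − T/C) × 100% on mean relative tumor volume (RTV). Two-tailed t test.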
For orientation: In xenograft studies the graft and the host belong to different species.

Data set [17] is described as follows: Aqueous solubility of the compound at 25 degC by shake-flask method. As to conditions: unbuffered water. The class given is physicochemical.
For another data set, the system named is SK-OV-3. In words: Antitumor activity against human SKOV3 cells xenografted in BALB/c athymic mouse assessed as tumor regression at 200 mg/kg, po qd after 21 days relative to vehicle-treated control. The following applies: SK-OV-3, po, 504 h, read-out: TGI.

Receptor tyrosine-protein kinase erbB-2, sequence (P04626 whole entry): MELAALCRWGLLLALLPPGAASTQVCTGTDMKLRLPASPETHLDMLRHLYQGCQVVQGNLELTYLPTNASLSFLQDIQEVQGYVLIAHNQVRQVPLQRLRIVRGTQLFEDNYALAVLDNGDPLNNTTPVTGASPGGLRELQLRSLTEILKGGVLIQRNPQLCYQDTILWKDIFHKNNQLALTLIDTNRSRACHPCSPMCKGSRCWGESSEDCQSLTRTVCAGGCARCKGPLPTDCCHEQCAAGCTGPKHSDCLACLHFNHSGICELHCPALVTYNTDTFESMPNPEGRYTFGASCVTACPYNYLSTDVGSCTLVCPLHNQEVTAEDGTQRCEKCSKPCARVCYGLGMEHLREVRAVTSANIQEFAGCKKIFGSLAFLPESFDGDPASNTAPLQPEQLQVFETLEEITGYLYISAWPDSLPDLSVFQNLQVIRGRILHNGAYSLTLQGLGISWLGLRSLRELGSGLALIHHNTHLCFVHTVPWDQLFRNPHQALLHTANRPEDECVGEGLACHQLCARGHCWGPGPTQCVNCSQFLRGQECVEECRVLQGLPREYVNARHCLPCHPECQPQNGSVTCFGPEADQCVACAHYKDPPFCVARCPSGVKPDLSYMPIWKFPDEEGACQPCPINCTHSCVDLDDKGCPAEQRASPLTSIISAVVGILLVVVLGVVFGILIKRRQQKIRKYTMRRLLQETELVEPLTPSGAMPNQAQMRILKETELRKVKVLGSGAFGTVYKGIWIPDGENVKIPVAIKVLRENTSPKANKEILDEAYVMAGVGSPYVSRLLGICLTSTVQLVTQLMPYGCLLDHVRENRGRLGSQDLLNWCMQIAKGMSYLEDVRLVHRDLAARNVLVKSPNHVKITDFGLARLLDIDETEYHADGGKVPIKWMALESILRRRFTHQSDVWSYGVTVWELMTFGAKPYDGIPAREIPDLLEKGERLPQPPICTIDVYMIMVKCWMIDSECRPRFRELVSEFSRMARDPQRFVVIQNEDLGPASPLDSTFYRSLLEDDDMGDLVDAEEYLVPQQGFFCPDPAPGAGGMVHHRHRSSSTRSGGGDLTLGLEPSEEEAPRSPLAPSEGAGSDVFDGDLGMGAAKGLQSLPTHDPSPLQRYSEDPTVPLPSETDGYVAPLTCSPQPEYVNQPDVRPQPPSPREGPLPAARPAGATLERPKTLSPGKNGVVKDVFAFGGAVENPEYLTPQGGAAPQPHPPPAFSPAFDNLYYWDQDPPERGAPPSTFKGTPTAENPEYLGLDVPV

In general, IC50 refers to the concentration needed to halve the response being measured. Low values mean greater potency, high ones weaker potency. As to `CS(=O)(=O)NCCNCc1ccc(-c2ccc3ncnc(Nc4ccc(OCc5cccc(F)c5)c(Cl)c4)c3c2)o1`, the values for the IC50 in [1] and in data set [2] were 15.9 nM and 18.7 nM, respectively.
Consider `Fc1cccc(COc2ccc(Nc3ncnc4ccc(-c5ccc(CN6CCOCC6)o5)cc34)cc2Cl)c1`, for which the IC50 in the data set on BT-474 was 84.6 nM; with NCI-N87 [3], 62.8 nM; in [1], 13.1 nM; in [2], 26 nM.
Usually MRT stands for a mean duration of stay, worked out from the concentration-time curve. Broadly, the AUC is the area under the concentration-time curve, a measure of exposure. By AUC(0-inf) is commonly meant total exposure, with the tail of the curve extrapolated. As a reminder, the AUC(0-t) is exposure summed from dosing to a finite time, without extrapolation to infinity. Low values mean less exposure, high ones more exposure. In general, Cmax refers to the highest concentration seen after dosing. A word on the Tmax: it is the time from dosing to the highest level. In the case of `C[S+]([O-])CCNCc1ccc(-c2ccc3ncnc(Nc4ccc(OCc5cccc(F)c5)c(Cl)c4)c3c2)o1.Cc1ccc(S(=O)(=O)O)cc1` (stereo not given), in the data set on Rattus norvegicus [4], the “beta t1/2” value worked out at 2.64 h. Further, the half-life in [5] was 2.32 h. Further, the MRT with Rattus norvegicus [6] turned out to be 5.88 h; in [7], 5.38 h. For the same compound, in the data set with Rattus norvegicus [8], the AUC was determined as 4309 ng·h/mL. This compound had an AUC(0-inf) in [9] of 53200 ng·h/mL. Moreover, the AUCt in the data set on Rattus norvegicus [10] was 4295 ng·h/mL. Moreover, the AUC(0-t) in data set [11] worked out at 50300 ng·h/mL. Further, the values for the Cmax (with Rattus norvegicus [12]; in data set [13]) were 645 ng/mL and 8880 ng/mL, respectively. Also, the figures for the Tmax (in the data set with Rattus norvegicus [14]; in data set [15]) were 4.5 h and 3.5 h, respectively.
As for `CC(=O)N1CCN(Cc2ccc(-c3ccc4ncnc(Nc5ccc(OCc6cccc(F)c6)c(Cl)c5)c4c3)o2)CC1`, the IC50 in data set [1] stood at 6.8 nM; in data set [2], 11.4 nM.
By solubility is commonly meant the concentration that dissolves in the medium under given conditions. As for `CS(=O)(=O)CCNCc1ccc(-c2ccc3ncnc(Nc4ccc(OCc5cccc(F)c5)c(Cl)c4)c3c2)o1.Cc1ccc(S(=O)(=O)O)cc1.Cc1ccc(S(=O)(=O)O)cc1.O` [LAPATINIB DITOSYLATE], the half-life in data set [5] was 1.91 h. In data set [7], this compound showed an MRT of 5.52 h. Further, in data set [9], the AUC(0-inf) worked out at 26900 ng·h/mL. The same compound showed an AUC(0-t) in data set [11] of 26900 ng·h/mL. In [13], this compound came in with a Cmax of 3900 ng/mL. Moreover, the Tmax in [15] stood at 2.5 h. Besides, the inhibition in vivo at 200 mg/kg in the data set on NCI-N87 [16] stood at 89.7%; with SK-OV-3, 78.8%. For the same compound, the values for the IC50 in the data set on BT-474 and with NCI-N87 [3] were 37.4 nM and 46.2 nM, respectively. The solubility in data set [17] was determined as 7 µg/mL.
Turning to `CCOC(=O)N1CCN(Cc2ccc(-c3ccc4ncnc(Nc5ccc(OCc6cccc(F)c6)c(Cl)c5)c4c3)o2)CC1`, the IC50 in data set [1] was 14.4 nM; in [2] it was 28 nM.
For `CN1CCN(C(=O)c2ccc(-c3ccc4ncnc(Nc5ccc(OCc6cccc(F)c6)c(Cl)c5)c4c3)o2)CC1`, in that order: 53.3 nM and 232 nM.
